Values after ≈ are worked out from the molar mass of the structure shown. Active and inactive are the calls of the source. The rule behind the calls is not given here.
Assays:
Plasmodium falciparum = experiment: Antiplasmodium activity against chloroquine-sensitive Plasmodium falciparum NF54 assessed as inhibition of [3H[hypoxanthine incorporation; type: functional, organism-based
In short: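 Run at Swiss TPH on P. falciparum NF54 (3D7 is a clone of it). Read-out is 3H-hypoxanthine incorporation. IC50 is the mean of ≥2 experiments.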

[1] = Kinetic solubility of the compound in phosphate buffered saline after 2 hrs at pH 7.4; type: physicochemical; conditions: read-out: Kinetic_solubility
In short: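 Kinetic solubility measured in PBS, pH 7.4.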

[2] = Apparent permeability of the compound from apical to basal side of human Caco2 cells at 10 uM after 60 mins; type: ADME, cell-based; conditions: Caco-2
In short: (§1)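 Apical and basal chambers in HBSS, pH 7.4. Compound at 10 μM added to the donor side at time zero. Donor and acceptor chambers both sampled after 60 min at 37 °C. A>B permeability reported in 10^-6 cm/s, plus efflux ratio.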

[3] = Efflux ratio of apparent permeability across human Caco2 cells at 10 uM after 60 mins; type: ADME, cell-based; conditions: Caco-2; in short: as §1
[4] = […]-phosphate buffered saline partition coefficient, log D after 5 hrs by LC-UV analysis at pH 7.4; type: physicochemical; conditions: octan-1-ol/phosphate buffered saline
In short: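 Log D from partition between octan-1-ol and phosphate-buffered PBS at pH 7.4.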

Plasmodium berghei [5] = experiment: Antimalarial activity against GFP-transfected Plasmodium berghei ANKA infected in mouse assessed as change in host survival time at 50 mg/kg, sc administered QD for 4 days relative to untreated control; type: functional, organism-based; parameters: dose 50 mg/kg
In short: (§2)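 Peters 4-day test: 50 mg/kg given sc once daily for 4 days. Parasitemia reduction and survival days are compared against infected, untreated control animals.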

[6] = Metabolic stability in human hepatic microsomes assessed as % turnover at 1 uM after 40 mins by LC/MS/MS analysis; conditions: liver microsomes
Plasmodium berghei [7] = experiment: Antimalarial activity against GFP-transfected Plasmodium berghei ANKA infected in mouse assessed as reduction in parasitemia at 50 mg/kg, sc administered QD for 4 days relative to vehicle-treated control; type: functional; parameters: scale not given: the % may be the effect or the level left; conditions: route subcutaneous; in short: as §2

Compound	IC50 (Plasmodium falciparum) [nM]	also measured
Cc1nnc(Cl)c2nn(-c3cccc(Cl)c3)c(C)c12	280	
c1ccn2c(Sc3ncnc4sccc34)nnc2c1	150	solubility kinetic at 2 h [1]: 20 µM (≈ 5.71 µg/mL); Papp A→B at 1 h, 10 µM [2]: 50 ×10⁻⁶ cm/s; efflux ratio at 1 h, 10 µM [3]: 0.28; logD at 5 h [4]: > 3.8; Activity (Plasmodium berghei [5]): inactive; % turnover at 40 min, 1 µM [6]: 50%; Activity (Plasmodium berghei [7]): 34%
COc1cccc(-n2nc3c(C)nnc(C)c3c2C)c1	> 100000	
Cc1ccc(-n2nc3c(Cl)nnc(C)c3c2C)cc1	310	
CC(=O)/N=C(/NC(C)=O)Nc1nc(C)c2cc(C)ccc2n1	3740	
O=C(Nc1cccc2[nH]c(C(F)(F)F)nc12)c1ccc(Cl)cc1	10800	
COc1nc(NC(=N)N)nc2ccc(C)cc12	740	
CCOc1ccc(-n2nc3c(Cl)nnc(C)c3c2C)cc1	340	
Cc1ccc(-n2c(Sc3ncnc4sccc34)nnc2N2CCCC2)cc1	150	
Cc1nnc(Cl)c2nn(-c3ccccc3)c(C)c12	430	
CCOc1nnc(C)c2c(C)n(-c3cccc(OC)c3)nc12	16000	
Cn1c(Sc2ncnc3sccc23)nnc1C1CC1	1480	
Fc1ccc(CNc2cccc3[nH]c(C(F)(F)F)nc23)cc1	490	solubility kinetic at 2 h [1]: < 5 µM; Papp A→B at 1 h, 10 µM [2]: 1.5 ×10⁻⁶ cm/s; efflux ratio at 1 h, 10 µM [3]: 0.43; logD at 5 h [4]: 2; % turnover at 40 min, 1 µM [6]: 19%
c1ccc(-c2csc3ncnc(Sc4nnc5ccccn45)c23)cc1	2670	
Cc1ccc(S(=O)(=O)Nc2cccc3[nH]c(C(F)(F)F)nc23)cc1	> 100000	
COc1ccc(CNc2cccc3[nH]c(C(F)(F)F)nc23)cc1	3930	
Cc1nnc(C)c2c(C)n(-c3ccc4c(c3)OCO4)nc12	> 100000	
CCc1nnc(Sc2ncnc3sccc23)[nH]1	1160	
CCCCN1CN=C(Nc2nc(C)c3ccccc3n2)NC1	1580	
COc1ccc(CNc2cccc3[nH]c(C)nc23)cc1	9900	
Cc1ccc(-n2nc3c(C)nnc(C)c3c2C)cc1	> 100000	
O=C(Cc1ccccc1)Nc1cccc2[nH]c(C(F)(F)F)nc12	> 100000	
Cc1nnc(Cl)c2nn(-c3ccc(Cl)cc3)c(C)c12	420	
Cc1nc(NC2=NCCC(=O)N2)nc2ccccc12	> 100000	
Cc1nnc(N2CCOCC2)c2nn(-c3ccccc3)c(C)c12	> 100000	
Cc1sc2ncnc(Sc3nnc(C(F)(F)F)n3C)c2c1C	5170	
Cc1sc2ncnc(Sc3nnc4ccccn34)c2c1C	460	
